# Reference: ChEMBL document CHEMBL3259628, “Discovery of novel 2-((pyridin-3-yloxy)methyl)piperazines as α7 nicotinic acetylcholine receptor modulators for the treatment of inflammatory disorders” (J Med Chem, 2014)
# The source made the active and inactive calls. The rule behind the calls is not given here.
# Experiments:
# [1] = target: Neuronal acetylcholine receptor subunit alpha-7 (Rattus norvegicus, UniProt Q05941); assay: Inhibition of biotinylated alpha-bungarotoxin binding to alpha7 nAChR in rat PC12 cells by FACS analysis; format: cell-based, PC-12
# Outline: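 Rat PC12 cells in binding buffer (PBS, 1.0% FBS, 0.02% sodium azide), 0.1% DMSO; biotinylated α-bungarotoxin 10 nM final, 1 h at room temperature; nonspecific binding defined with 1.5 μM unlabeled toxin. After washing, phycoerythrin-streptavidin 1.0 μg/mL final, 15 min in the dark; read by FACS. Screened at 10 and 1 μM, then eight-point 3-fold dilution IC50; mean of two or more experiments.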
# [2] = target: Acetylcholine receptor; alpha1/beta1/delta/gamma (Homo sapiens) (UniProt P02708+P07510+P11230+Q07001); assay: Inhibition of alpha1beta1gammadelta nAChR (unknown origin) at 10 uM; format: protein-complex assay
# Outline: (§1)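 Receptor, ion channel and transporter binding panel run at Cerep in duplicate. Percent inhibition measured at 10 μM compound.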
# [3] = target: T1, 5-hydroxytryptamine receptor 3A (Homo sapiens) (UniProt P46098); assay: Inhibition of 5-HT3 receptor (unknown origin) at 10 uM; outline: as §1
# T1 sequence (whole entry): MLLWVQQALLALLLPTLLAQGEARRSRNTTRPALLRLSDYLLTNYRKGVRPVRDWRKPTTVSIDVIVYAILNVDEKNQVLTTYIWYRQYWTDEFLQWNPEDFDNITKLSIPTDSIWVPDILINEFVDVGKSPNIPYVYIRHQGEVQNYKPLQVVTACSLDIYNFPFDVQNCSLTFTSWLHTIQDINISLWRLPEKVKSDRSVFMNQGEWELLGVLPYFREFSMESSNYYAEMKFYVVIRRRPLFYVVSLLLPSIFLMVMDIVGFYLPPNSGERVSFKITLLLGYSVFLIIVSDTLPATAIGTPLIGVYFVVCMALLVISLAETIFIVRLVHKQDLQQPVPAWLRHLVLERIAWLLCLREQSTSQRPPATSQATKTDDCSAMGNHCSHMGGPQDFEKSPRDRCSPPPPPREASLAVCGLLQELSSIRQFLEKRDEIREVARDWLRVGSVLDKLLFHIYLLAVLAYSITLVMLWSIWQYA
# [4] = target: Neuronal acetylcholine receptor; alpha4/beta2 (Homo sapiens, UniProt P17787+P43681); assay: Inhibition of human alpha4beta2 nAChR at 10 uM by binding assay
# hERG (KCNH2) = hERG (KCNH2) (Homo sapiens, UniProt Q12809); assay: Inhibition of human ERG at 1 uM by whole-cell voltage clamp assay
# CYP1A2 = target: T2, CYP1A2 (Homo sapiens, UniProt P05177); assay: Inhibition of CYP1A2 (unknown origin) at 10 uM; format: ADME
# T2 sequence (P05177 whole entry): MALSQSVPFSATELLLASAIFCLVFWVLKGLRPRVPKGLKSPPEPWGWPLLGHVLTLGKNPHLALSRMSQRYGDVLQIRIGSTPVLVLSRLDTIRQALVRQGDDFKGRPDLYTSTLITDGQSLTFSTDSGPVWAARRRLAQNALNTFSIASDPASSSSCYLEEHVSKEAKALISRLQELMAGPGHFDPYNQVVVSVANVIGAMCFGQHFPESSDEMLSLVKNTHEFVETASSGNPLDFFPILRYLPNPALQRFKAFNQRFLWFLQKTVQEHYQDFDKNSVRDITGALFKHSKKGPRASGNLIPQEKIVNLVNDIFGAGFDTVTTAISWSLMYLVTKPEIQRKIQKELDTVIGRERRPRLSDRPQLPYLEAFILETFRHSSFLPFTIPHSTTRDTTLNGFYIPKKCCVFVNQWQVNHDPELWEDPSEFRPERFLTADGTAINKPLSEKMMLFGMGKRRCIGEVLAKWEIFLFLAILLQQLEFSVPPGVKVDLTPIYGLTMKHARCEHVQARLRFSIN
# Outline: (§2)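 Each of five Cyp isoforms assayed with single probe substrates rather than a substrate cocktail. Run in duplicate at Cerep. IC50 lines come from a 5-concentration titration curve.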
# CYP2C9 = CYP2C9 (Homo sapiens, UniProt P11712); assay: Inhibition of CYP2C9 (unknown origin) at 10 uM; format: ADME; outline: as §2
# CYP2C19 = CYP2C19 (Homo sapiens, UniProt P33261); assay: Inhibition of CYP2C19 (unknown origin) at 10 uM; format: ADME; outline: as §2
# CYP2D6 = CYP2D6 (Homo sapiens, UniProt P10635); assay: Inhibition of CYP2D6 (unknown origin) at 10 uM; format: ADME; outline: as §2
# CYP3A4 = CYP3A4 (Homo sapiens, UniProt P08684); assay: Inhibition of CYP3A4 (unknown origin) at 10 uM; format: ADME; outline: as §2
# Mus musculus [5] = assay: (§3) Antiinflammatory activity against ovalbumin-induced allergic lung inflammation BALB/c mouse model assessed as reduction in neutrophils in brochoalveolar lavage fluid at 1 mg/kg, po bid administered on day 29 to 31 post ovalbumin challenge measured 8 hrs post last challenge relative to vehicle-treated control; format: functional; conditions: Bronchoalveolar lavage
# Outline: (§4)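 Balb/c mice sensitized with ovalbumin by IP injection on days 1 and 14, then challenged intranasally with 100 μg ovalbumin on days 29, 30 and 31. Compound in saline given orally starting 30 min before each challenge; groups of six mice. Sham groups were saline-sensitized and allergen-challenged. BAL taken 8 h after the last challenge, with differential cell counts on slides.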
# Mus musculus [6] = assay: as §3, with “eosinophils” for “neutrophils”; format: functional; outline: as §4
# CYP2D6, sequence (P10635 whole entry): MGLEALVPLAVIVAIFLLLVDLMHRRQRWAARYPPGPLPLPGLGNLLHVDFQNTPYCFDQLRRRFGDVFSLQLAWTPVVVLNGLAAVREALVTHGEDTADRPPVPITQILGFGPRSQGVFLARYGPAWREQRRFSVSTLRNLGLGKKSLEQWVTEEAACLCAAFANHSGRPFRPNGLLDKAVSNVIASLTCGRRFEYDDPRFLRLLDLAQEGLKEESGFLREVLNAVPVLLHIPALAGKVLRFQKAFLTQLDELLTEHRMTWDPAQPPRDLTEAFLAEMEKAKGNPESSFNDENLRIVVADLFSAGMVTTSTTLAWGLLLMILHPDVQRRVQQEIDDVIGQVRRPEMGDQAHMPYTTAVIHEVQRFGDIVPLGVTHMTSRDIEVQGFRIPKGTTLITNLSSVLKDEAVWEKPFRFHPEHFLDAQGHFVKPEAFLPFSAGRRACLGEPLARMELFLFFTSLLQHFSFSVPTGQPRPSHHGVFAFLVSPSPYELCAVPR
# CYP3A4, sequence (P08684 whole entry): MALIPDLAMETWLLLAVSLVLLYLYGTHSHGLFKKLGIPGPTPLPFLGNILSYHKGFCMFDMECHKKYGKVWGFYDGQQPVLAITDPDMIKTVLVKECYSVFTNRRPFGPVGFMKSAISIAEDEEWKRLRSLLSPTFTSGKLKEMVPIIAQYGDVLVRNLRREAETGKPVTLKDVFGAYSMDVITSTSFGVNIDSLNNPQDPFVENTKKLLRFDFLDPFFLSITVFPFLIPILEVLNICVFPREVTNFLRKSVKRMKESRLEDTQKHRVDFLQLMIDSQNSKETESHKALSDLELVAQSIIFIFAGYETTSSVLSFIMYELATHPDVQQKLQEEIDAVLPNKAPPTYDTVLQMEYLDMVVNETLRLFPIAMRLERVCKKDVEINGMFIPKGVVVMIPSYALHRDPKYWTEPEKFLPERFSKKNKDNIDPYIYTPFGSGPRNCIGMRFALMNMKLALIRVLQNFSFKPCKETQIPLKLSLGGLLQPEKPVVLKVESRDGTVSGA
# hERG (KCNH2), sequence (Q12809 whole entry): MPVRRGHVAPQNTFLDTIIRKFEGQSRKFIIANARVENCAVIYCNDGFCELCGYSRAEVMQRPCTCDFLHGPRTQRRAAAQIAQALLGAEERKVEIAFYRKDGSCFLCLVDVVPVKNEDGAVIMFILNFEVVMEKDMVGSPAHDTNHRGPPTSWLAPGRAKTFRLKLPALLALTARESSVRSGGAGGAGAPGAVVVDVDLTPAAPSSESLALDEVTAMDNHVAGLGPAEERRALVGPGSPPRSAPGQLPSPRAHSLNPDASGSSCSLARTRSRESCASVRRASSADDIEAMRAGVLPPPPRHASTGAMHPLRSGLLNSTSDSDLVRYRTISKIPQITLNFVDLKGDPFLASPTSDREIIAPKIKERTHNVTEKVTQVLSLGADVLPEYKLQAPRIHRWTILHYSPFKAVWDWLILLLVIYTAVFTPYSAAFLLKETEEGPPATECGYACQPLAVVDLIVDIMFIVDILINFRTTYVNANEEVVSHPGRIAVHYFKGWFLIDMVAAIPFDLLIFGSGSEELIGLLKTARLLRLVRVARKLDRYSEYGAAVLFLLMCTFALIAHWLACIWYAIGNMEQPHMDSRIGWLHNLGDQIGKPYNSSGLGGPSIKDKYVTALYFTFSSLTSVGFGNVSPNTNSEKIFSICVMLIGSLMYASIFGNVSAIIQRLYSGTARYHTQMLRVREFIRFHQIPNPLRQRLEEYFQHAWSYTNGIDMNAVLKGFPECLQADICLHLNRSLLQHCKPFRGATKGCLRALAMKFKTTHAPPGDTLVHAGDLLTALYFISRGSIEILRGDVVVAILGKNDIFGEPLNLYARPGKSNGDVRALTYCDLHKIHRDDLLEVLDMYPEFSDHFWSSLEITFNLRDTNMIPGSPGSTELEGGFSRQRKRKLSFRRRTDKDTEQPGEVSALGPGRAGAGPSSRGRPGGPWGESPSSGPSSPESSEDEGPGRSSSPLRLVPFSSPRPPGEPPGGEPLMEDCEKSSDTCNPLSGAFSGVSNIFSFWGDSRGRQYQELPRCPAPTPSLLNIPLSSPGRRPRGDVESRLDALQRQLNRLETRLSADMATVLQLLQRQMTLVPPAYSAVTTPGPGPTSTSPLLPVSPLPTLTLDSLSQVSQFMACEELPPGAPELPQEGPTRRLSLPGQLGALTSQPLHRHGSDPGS
# Neuronal acetylcholine receptor subunit alpha-7, sequence (Q05941 whole entry): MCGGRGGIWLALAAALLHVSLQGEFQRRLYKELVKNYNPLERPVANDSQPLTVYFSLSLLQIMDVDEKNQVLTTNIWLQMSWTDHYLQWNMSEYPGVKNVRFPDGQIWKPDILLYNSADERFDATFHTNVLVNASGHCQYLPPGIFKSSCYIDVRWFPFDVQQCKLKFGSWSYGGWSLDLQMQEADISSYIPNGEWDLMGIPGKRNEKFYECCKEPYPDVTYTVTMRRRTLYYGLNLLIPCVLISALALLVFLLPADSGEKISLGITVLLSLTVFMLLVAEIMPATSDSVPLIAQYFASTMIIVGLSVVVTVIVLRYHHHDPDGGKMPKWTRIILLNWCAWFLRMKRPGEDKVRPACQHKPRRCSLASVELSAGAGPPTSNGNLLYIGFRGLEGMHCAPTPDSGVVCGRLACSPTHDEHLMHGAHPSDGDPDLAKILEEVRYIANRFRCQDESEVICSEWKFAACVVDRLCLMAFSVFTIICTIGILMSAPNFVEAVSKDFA
# CYP2C19, sequence (P33261 whole entry): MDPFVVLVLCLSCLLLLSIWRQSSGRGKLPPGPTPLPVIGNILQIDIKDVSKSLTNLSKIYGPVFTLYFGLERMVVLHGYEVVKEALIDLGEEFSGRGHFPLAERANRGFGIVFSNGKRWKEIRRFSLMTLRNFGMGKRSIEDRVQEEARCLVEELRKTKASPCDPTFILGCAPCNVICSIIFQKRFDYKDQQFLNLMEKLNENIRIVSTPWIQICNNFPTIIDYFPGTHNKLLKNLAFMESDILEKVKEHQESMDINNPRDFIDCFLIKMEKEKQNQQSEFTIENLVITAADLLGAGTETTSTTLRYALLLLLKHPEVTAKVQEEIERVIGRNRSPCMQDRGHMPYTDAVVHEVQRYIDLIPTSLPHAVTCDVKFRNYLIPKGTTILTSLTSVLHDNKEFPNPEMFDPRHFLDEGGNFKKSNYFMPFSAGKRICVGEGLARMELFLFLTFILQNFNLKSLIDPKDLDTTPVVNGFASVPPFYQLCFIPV
# CYP2C9, sequence (P11712 whole entry): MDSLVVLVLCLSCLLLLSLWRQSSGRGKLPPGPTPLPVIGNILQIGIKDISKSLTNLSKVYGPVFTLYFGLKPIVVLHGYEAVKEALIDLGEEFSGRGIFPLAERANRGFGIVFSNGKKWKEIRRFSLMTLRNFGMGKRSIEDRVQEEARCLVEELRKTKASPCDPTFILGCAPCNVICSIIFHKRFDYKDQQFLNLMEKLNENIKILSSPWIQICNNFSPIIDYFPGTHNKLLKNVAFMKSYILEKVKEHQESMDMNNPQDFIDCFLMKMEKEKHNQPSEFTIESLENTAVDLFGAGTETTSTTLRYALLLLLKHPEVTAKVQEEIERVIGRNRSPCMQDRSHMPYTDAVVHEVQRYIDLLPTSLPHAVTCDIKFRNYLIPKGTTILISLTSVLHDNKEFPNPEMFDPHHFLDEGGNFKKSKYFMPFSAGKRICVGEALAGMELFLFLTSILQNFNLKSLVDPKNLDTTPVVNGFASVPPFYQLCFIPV
compound,measurement,setting,value
Brc1ccc2oc(N3CCNC[C@@H]3COc3cccnc3)nc2c1,IC50,[1],0.067 µM
same,inhibition,[2],-3%
same,inhibition,[3],100%
same,inhibition,[4],96%
Brc1ccc2oc(N3CCNC[C@H]3COc3cccnc3)nc2c1,IC50,[1],3.2 µM
c1cncc(OC[C@@H]2CNCCN2c2nc3ncccc3o2)c1,IC50,[1],1.58 µM
COc1ccc2nc(N3CCNC[C@@H]3COc3cccnc3)sc2c1,IC50,[1],0.046 µM
same,inhibition,[2],9%
same,inhibition,[3],99%
same,inhibition at 1 µM,hERG (KCNH2),36%
same,inhibition at 10 µM,CYP1A2,63%
same,inhibition at 10 µM,CYP2C9,33%
same,inhibition at 10 µM,CYP2C19,78%
same,inhibition at 10 µM,CYP2D6,50%
same,inhibition at 10 µM,CYP3A4,49%
same,inhibition,[4],83%
COc1ccc2nc(N3CCNC[C@H]3COc3cccnc3)sc2c1,IC50,[1],5.1 µM
COc1ccc(NC(=O)N2CCNC[C@H]2COc2cccnc2)cc1,IC50,[1],18 µM
same,inhibition,[2],2%
same,inhibition,[3],7%
same,inhibition,Mus musculus [5],inactive
same,inhibition,Mus musculus [6],inactive
COc1ccc2nc(N3CCNCC3COc3cccnc3)sc2c1 (racemic),IC50,[1],0.079 µM
c1cncc(OCC2CNCCN2c2nc3ccccc3o2)c1 (racemic),IC50,[1],0.106 µM
same,inhibition,[2],-2%
same,inhibition,[3],95%
same,inhibition at 1 µM,hERG (KCNH2),22%
same,inhibition at 10 µM,CYP1A2,36%
same,inhibition at 10 µM,CYP2C9,20%
same,inhibition at 10 µM,CYP2C19,24%
same,inhibition at 10 µM,CYP2D6,87%
same,inhibition at 10 µM,CYP3A4,17%
same,inhibition,[4],89%
COc1ccc2nc(N3CCNCC3COc3cccnc3)oc2c1 (racemic),IC50,[1],0.022 µM
COc1ccc2oc(N3CCNCC3COc3cccnc3)nc2c1 (racemic),IC50,[1],0.071 µM
Brc1ccc2oc(N3CCNCC3COc3cccnc3)nc2c1 (racemic),IC50,[1],0.075 µM
c1cncc(OCC2CNCCN2c2nc3ncccc3o2)c1 (racemic),IC50,[1],0.004 µM
c1cncc(OCC2CNCCN2c2nc3ccccc3s2)c1 (racemic),IC50,[1],0.49 µM
COc1ccc2sc(N3CCNCC3COc3cccnc3)nc2c1 (racemic),IC50,[1],0.107 µM
Cc1ccc2nc(N3CCNCC3COc3cccnc3)sc2c1 (racemic),IC50,[1],0.085 µM
Clc1ccc2nc(N3CCNCC3COc3cccnc3)sc2c1 (racemic),IC50,[1],0.153 µM
FC(F)(F)Oc1ccc2nc(N3CCNCC3COc3cccnc3)sc2c1 (racemic),IC50,[1],0.27 µM
FC(F)(F)c1ccc2nc(N3CCNCC3COc3cccnc3)sc2c1 (racemic),IC50,[1],0.338 µM
Fc1ccc2nc(N3CCNCC3COc3cccnc3)sc2c1 (racemic),IC50,[1],0.132 µM
Fc1cccc2sc(N3CCNCC3COc3cccnc3)nc12 (racemic),IC50,[1],0.017 µM
same,inhibition,[2],20%
same,inhibition,[3],99%
same,inhibition at 1 µM,hERG (KCNH2),19%
same,inhibition at 10 µM,CYP1A2,63%
same,inhibition at 10 µM,CYP2C9,28%
same,inhibition at 10 µM,CYP2C19,60%
same,inhibition at 10 µM,CYP2D6,60%
same,inhibition at 10 µM,CYP3A4,75%
same,inhibition,[4],53%
Fc1cc(F)c2nc(N3CCNCC3COc3cccnc3)sc2c1 (racemic),IC50,[1],0.019 µM
same,inhibition,[2],12%
same,inhibition,[3],91%
same,inhibition at 1 µM,hERG (KCNH2),36%
same,inhibition at 10 µM,CYP1A2,67%
same,inhibition at 10 µM,CYP2C9,26%
same,inhibition at 10 µM,CYP2C19,70%
same,inhibition at 10 µM,CYP2D6,72%
same,inhibition at 10 µM,CYP3A4,83%
same,inhibition,[4],45%
c1cncc(OCC2CNCCN2c2nc3ncccc3s2)c1 (racemic),IC50,[1],0.032 µM
Clc1cnc2nc(N3CCNCC3COc3cccnc3)sc2c1 (racemic),IC50,[1],0.004 µM
O=C(c1ccccc1)N1CCNCC1COc1cccnc1 (racemic),IC50,[1],1.08 µM
O=C(c1ccc(Cl)cc1)N1CCNCC1COc1cccnc1 (racemic),IC50,[1],6.1 µM
O=C(Cc1ccccc1)N1CCNCC1COc1cccnc1 (racemic),IC50,[1],0.56 µM
O=C(Cc1ccc(Cl)cc1)N1CCNCC1COc1cccnc1 (racemic),IC50,[1],0.11 µM
O=C(COc1ccccc1)N1CCNCC1COc1cccnc1 (racemic),IC50,[1],2.34 µM
O=C(Nc1ccccc1)N1CCNCC1COc1cccnc1 (racemic),IC50,[1],0.68 µM
O=C(Nc1ccc(Cl)cc1)N1CCNCC1COc1cccnc1 (racemic),IC50,[1],0.07 µM
O=C(Oc1ccccc1)N1CCNCC1COc1cccnc1 (racemic),IC50,[1],0.037 µM
O=C(Oc1ccc(Cl)cc1)N1CCNCC1COc1cccnc1 (racemic),IC50,[1],0.0095 µM
COc1ccc(OC(=O)N2CCNCC2COc2cccnc2)cc1 (racemic),IC50,[1],0.011 µM
same,inhibition,[2],2%
same,inhibition,[3],39%
same,inhibition,[4],90%
O=C(Nc1cccc(Cl)c1)N1CCNCC1COc1cccnc1 (racemic),IC50,[1],0.21 µM
O=C(Nc1ccc(Cl)c(Cl)c1)N1CCNCC1COc1cccnc1 (racemic),IC50,[1],0.04 µM
Cc1ccc(NC(=O)N2CCNCC2COc2cccnc2)cc1 (racemic),IC50,[1],0.074 µM
O=C(Nc1ccc(C(F)(F)F)cc1)N1CCNCC1COc1cccnc1 (racemic),IC50,[1],0.22 µM
CC(C)c1ccc(NC(=O)N2CCNCC2COc2cccnc2)cc1 (racemic),IC50,[1],0.28 µM
COc1cccc(NC(=O)N2CCNCC2COc2cccnc2)c1 (racemic),IC50,[1],0.34 µM
COc1ccccc1NC(=O)N1CCNCC1COc1cccnc1 (racemic),IC50,[1],0.85 µM
COc1ccc(NC(=O)N2CCNCC2COc2cccnc2)c(OC)c1 (racemic),IC50,[1],0.08 µM
COc1ccc(NC(=O)N2CCNCC2COc2cccnc2)cc1Cl (racemic),IC50,[1],0.045 µM
same,inhibition,[2],17%
same,inhibition,[3],40%
same,inhibition at 1 µM,hERG (KCNH2),17%
same,inhibition at 10 µM,CYP1A2,20%
same,inhibition at 10 µM,CYP2C9,10%
same,inhibition at 10 µM,CYP2C19,47%
same,inhibition at 10 µM,CYP2D6,25%
same,inhibition at 10 µM,CYP3A4,66%
same,inhibition,[4],23%
O=C(Nc1ccc(OC(F)(F)F)cc1)N1CCNCC1COc1cccnc1 (racemic),IC50,[1],0.152 µM
O=C(Nc1ccc(Br)cc1)N1CCNCC1COc1cccnc1 (racemic),IC50,[1],0.05 µM
Cc1cc(NC(=O)N2CCNCC2COc2cccnc2)ccc1Br (racemic),IC50,[1],0.014 µM
same,inhibition,[2],23%
same,inhibition,[3],80%
same,inhibition at 1 µM,hERG (KCNH2),27%
same,inhibition at 10 µM,CYP1A2,48%
same,inhibition at 10 µM,CYP2C9,21%
same,inhibition at 10 µM,CYP2C19,51%
same,inhibition at 10 µM,CYP2D6,85%
same,inhibition at 10 µM,CYP3A4,80%
same,inhibition,[4],15%
O=C(Nc1ccc(Br)cc1F)N1CCNCC1COc1cccnc1 (racemic),IC50,[1],0.042 µM
same,inhibition,[2],7%
same,inhibition,[3],47%
same,inhibition at 1 µM,hERG (KCNH2),18%
same,inhibition at 10 µM,CYP1A2,13%
same,inhibition at 10 µM,CYP2C9,7%
same,inhibition at 10 µM,CYP2C19,32%
same,inhibition at 10 µM,CYP2D6,41%
same,inhibition at 10 µM,CYP3A4,58%
same,inhibition,[4],30%
O=C(Nc1ccc(-c2ccccc2)cc1)N1CCNCC1COc1cccnc1 (racemic),IC50,[1],0.013 µM
O=C(c1ccccc1)c1ccc(NC(=O)N2CCNCC2COc2cccnc2)cc1 (racemic),IC50,[1],0.041 µM
same,inhibition,[2],10%
same,inhibition,[3],16%
same,inhibition at 1 µM,hERG (KCNH2),40%
same,inhibition at 10 µM,CYP1A2,16%
same,inhibition at 10 µM,CYP2C9,62%
same,inhibition at 10 µM,CYP2C19,49%
same,inhibition at 10 µM,CYP2D6,7%
same,inhibition at 10 µM,CYP3A4,23%
same,inhibition,[4],18%
O=C(Nc1ccc2c(c1)CCO2)N1CCNCC1COc1cccnc1 (racemic),IC50,[1],0.63 µM
